Assay outcomes from PubChem.
TRPC4 block = blocks the mouse TRPC4 cation channel | AID 2247 | Q9QUQ5 | 0.39% of 300,000 active | HEK293 TRPC4beta/mu-opioid, DAMGO-evoked Fluo4 calcium flux; active compounds read low | B-score at 10 µM;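 active = B-score over 3 SD under the library average, no early fluorescence shift, positive overall ratio signal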
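Test system – stable TRPC4beta/mu-opioid receptor HEK293 cells · Probe or stimulus – DAMGO, a submaximal dose followed by a maximal one · Dosing – one concentration per compound · Signal – Fluo4 calcium fluorescence by kinetic imaging, 5 s 1 Hz baseline · Evaluation – per-well B score of integrated baseline-normalized Fluo4 ratio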
TRPC6 inhibitor = inhibitors of mouse TRPC6 channel | Q61143 | HEK293-TRPC6, membrane potential dye, ACh-evoked depolarization; active compounds read low | B-score at 10 µM | 1.1% of 310,000 active | AID 2553;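 active = B-score under library mean minus 3 SD, initial fluorescence not abnormally high, positive integrated signal ratio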;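 note: B-score derived from integrated fluorescence ratio over the kinetic read; more negative B-score means stronger inhibition of depolarization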
TRPC6 act = activators of mouse TRPC6 channel. 0.13% of 310,000 active. B-score at 10 µM. Q61143. HEK293-TRPC6 membrane potential dye fluorescence; active compounds read high. AID 2550;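 active = B-score of the integrated fluorescence ratio above library mean plus 3 SD, and starting fluorescence ratio within library mean plus 5 SD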;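 note: higher score means more depolarization so channel activation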
TRPC4 agonist = opens the mouse TRPC4 cation channel | Q9QUQ5 | HEK293 TRPC4beta/mu-opioid, Fluo4 calcium fluorescence; active compounds read high | B-score at 10 µM | 0.49% of 310,000 active;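 active = B-score above 5 SD of library B-scores, and initial fluorescence ratio not above library mean plus 5 SD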;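 note: positive B-score marks a calcium rise read as TRPC4 activation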
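Assay system: HEK293 stable line with TRPC4beta plus mu-opioid receptor; schedule: 45 min room-temperature Fluo4 loading, 110 s read; technique: kinetic Fluo4 calcium fluorescence; evaluation: integrated baseline-normalised fluorescence ratio, converted to per-well B score; controls: buffer (low) and maximal DAMGO (high)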
TRPC4 potent = TRPC4 (mouse) allosteric potentiation | Q9QUQ5 | HEK293 TRPC4beta/mu-opioid, DAMGO EC20, Fluo-4 Ca2+ flux; active compounds read high | B-score at 10 µM | 0.42% of 310,000 active | AID 2227;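 active = B-score of calcium response area above 5 SD of library B-scores, with initial fluorescence ratio within 5 SD of library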
TRPC4 sel inh 2 = second check of whether TRPC6 inhibitors also affect mouse TRPC4; 42% of 920 active; HEK293 TRPC4/MOR, membrane potential dye fluorescence; channel activated by saturating DAMGO dose; AID 2776; shares compounds with TRPC6 inhibitor; inhibition, % at 10 µM;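 active = compounds whose fluorescence signal differed from control wells by over 3 SD, either direction, in both duplicate plates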
TRPC4 spec = mouse TRPC4 off-target activity of TRPC6 inhibitors; HEK293 TRPC4/mu-opioid, membrane potential fluorescence; shares compounds with TRPC6 inhibitor; activity change, negative = inhibition, % at 10 µM; 61% of 920 active;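 active = rise or fall in signal beyond 3 SD of buffer-only wells in both replicate plates, either sign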;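 note: integrated kinetic ratio of fluorescence range over baseline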
HEK293 MPD ctr 2-1 = parental HEK293 nonspecific activity of TRPC6 inhibitors, second screen; 31% of 920 active; signal change vs control, % at 10 µM; parental HEK293 membrane potential dye fluorescence; maximal acetylcholine challenge after compound addition; shares compounds with TRPC6 inhibitor;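 active = membrane potential signal moving either way by over 3 SD of the maximum-effect control, in both duplicate plates, meaning non-specific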
HEK293 MPD ctr-1 = checks TRPC6 inhibitor effects in parental HEK293 cells. 60% of 920 active. shares compounds with TRPC6 inhibitor. membrane potential signal change, % at 10 µM. parental HEK293 membrane potential dye fluorescence;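 active = membrane potential signal shifting up or down by more than 3 SD of buffer-only wells, on both duplicate plates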
HEK293 MPD ctr-2 = counter-screen for TRPC6 modulators: effect in parental HEK293 cells. membrane potential signal change, % at 10 µM. membrane potential dye fluorescence. shares compounds with TRPC6 inhibitor. 51% of 2,400 active. AID 488924;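 active = membrane potential signal moves up or down beyond 5 SD from buffer-only wells, on both duplicate plates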
HEK293 MPD ctr 2-2 = second check of TRPC6 modulator effects in parental HEK293 cells; membrane potential dye fluorescence; after compound, maximal acetylcholine stimulation; shares compounds with TRPC6 inhibitor; inhibition, % at 10 µM; AID 488926; 14% of 2,400 active;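 active = membrane potential signal drops by more than 5 SD from the mean control signal, in both duplicate plates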
TRPC4 ctr mod = mouse TRPC4 off-target activity of TRPC6 modulators; shares compounds with TRPC6 inhibitor; HEK293 TRPC4/mu-opioid, membrane potential fluorescence; percent change from control (negative = decrease, positive = increase), % at 10 µM; 69% of 2,400 active; AID 488927;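 active = membrane potential signal moved up or down beyond 5 SD of buffer control wells, in both duplicate plates, actives on both sides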
TRPC4 ctr inh 2 = second check of whether TRPC6 modulators also affect mouse TRPC4 | shares compounds with TRPC6 inhibitor | HEK293 TRPC4/mu-opioid, membrane potential dye fluorescence; stimulated with maximal-effect DAMGO | inhibition, % at 10 µM | 55% of 2,400 active | AID 488928;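 active = drop in membrane potential signal beyond 5 SD of the control wells in both duplicate plates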;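 note: TRPC4 counter screen for TRPC6 hits run under conditions tuned for TRPC6 not TRPC4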
TRPC6 inh conf = confirmation of mouse TRPC6 inhibitors; shares compounds with TRPC6 inhibitor; HEK293-TRPC6, membrane potential dye, ACh-evoked depolarization; inhibition, % at 10 µM; 43% of 3,300 active;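 active = fluorescence ratio falls more than 5 SD below the full-stimulation control mean, in both duplicate runs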;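 note: integrated fluorescence ratio of peak minus minimum over baseline after agonist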
TRPC6 act conf = mouse TRPC6 activator confirmation. shares compounds with TRPC6 inhibitor. HEK293-TRPC6 membrane potential dye fluorescence, FDSS. activation, % at 10 µM. 11% of 2,800 active. AID 488961;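 active = ratio signal rise beyond 5 SD above unstimulated control wells' mean, seen in both duplicate runs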
Of the large screens only hits and unclear results are named; the others gave an inactive call (follow-up assays come after a bar, where shown). Shown are actives, neighbours in structure and some others; about 2.3% of the full set was active somewhere.

CCC(=O)n1nc(-c2cccnc2)nc1NCc1ccc(OC)cc1	none
CCOC(=O)C1NC(=O)CC1c1ccccc1 (centres undefined)	none
Cc1ccc(NC(=O)CCn2c(=O)c3cccn3c3ccccc32)cc1C	none
C=COCCNC(=S)N1CCOCCOCCN(C(=S)NCCOC=C)CCOCC1	TRPC6 inhibitor -5 | HEK293 MPD ctr-2 inactive | HEK293 MPD ctr 2-2 inactive | TRPC4 ctr mod inactive | TRPC4 ctr inh 2 40% | TRPC6 inh conf inactive | TRPC6 act conf inactive
Cc1ccc(OCCC(=O)OC(C)C(=O)Nc2ccc(Cl)cn2)cc1 (centres undefined)	none
Cc1ccc(NC(=O)Cn2cnc([N+](=O)[O-])c2)cc1C	none
O=C1c2cccnc2C(Nc2ccc(Br)cc2Br)N1Cc1cccs1 (centres undefined)	none
CN(C)CCCNc1ccc(-c2nn(C)c(=O)c3ccccc23)cc1[N+](=O)[O-]	TRPC6 inhibitor -7.92 | TRPC4 sel inh 2 44.0% | TRPC4 spec -26.2% | HEK293 MPD ctr 2-1 inactive | HEK293 MPD ctr-1 -243.5% | TRPC6 inh conf inactive | TRPC6 act conf inactive
Cn1c(=O)c2c(ncn2CC(=O)OCC(=O)Nc2ccc(Cl)cc2)n(C)c1=O	none
Cc1cc(N2CCOCC2)nc2ccc(NC(=O)CCC(=O)N3CCN(c4ccccc4F)CC3)cc12	TRPC6 inhibitor -6.6 | HEK293 MPD ctr-2 -67% | HEK293 MPD ctr 2-2 inactive | TRPC4 ctr mod -16% | TRPC4 ctr inh 2 inactive | TRPC6 inh conf inactive | TRPC6 act conf inactive
Cc1nc2ccccc2n1S(=O)(=O)c1cc(C(=O)O)ccc1Cl	none
COc1cccc(Cl)c1NC(=O)N1CCN(c2cc(C)nc3ccccc23)CC1	TRPC6 inhibitor -9.7 | HEK293 MPD ctr-2 -146% | HEK293 MPD ctr 2-2 inactive | TRPC4 ctr mod -38% | TRPC4 ctr inh 2 74% | TRPC6 inh conf 48% | TRPC6 act conf inactive
Cc1nnc(SCCn2c(N3CCCCC3)nc3c2c(=O)n(C)c(=O)n3C)s1	none
CCC(C)(C)n1nnnc1C(c1ccc2ncccc2c1)N1CCCCCC1 (centres undefined)	TRPC6 inhibitor -5.1 | HEK293 MPD ctr-2 inactive | HEK293 MPD ctr 2-2 inactive | TRPC4 ctr mod 28% | TRPC4 ctr inh 2 33% | TRPC6 inh conf inactive
NCCCCCc1nnc(SCc2ccccc2Cl)o1	TRPC6 inhibitor -6.44 | HEK293 MPD ctr-2 inactive | HEK293 MPD ctr 2-2 inactive | TRPC4 ctr mod 15.5% | TRPC4 ctr inh 2 inactive | TRPC6 inh conf inactive
O=C(CNC(=O)c1ccco1)OCC(=O)c1ccc(Br)cc1	TRPC6 inhibitor -5.3 | HEK293 MPD ctr-2 inactive | HEK293 MPD ctr 2-2 inactive | TRPC4 ctr mod inactive | TRPC4 ctr inh 2 inactive | TRPC6 inh conf inactive | TRPC6 act conf inactive
Cc1ccc(OC(C)C(=O)N2CC(=O)Nc3ccccc32)cc1 (centres undefined)	TRPC6 act 15 | HEK293 MPD ctr-2 inactive | HEK293 MPD ctr 2-2 inactive | TRPC4 ctr mod inactive | TRPC4 ctr inh 2 inactive | TRPC6 act conf 136%
COc1ccccc1C(=O)N/N=C(\C)c1cccnc1	none
CC(=O)c1ccc(NC(=S)N2CCCC2)cc1	none
CC(Cc1ccco1)NC(=O)c1cccc(S(=O)(=O)N(C)C)c1 (centres undefined)	none
Cc1cccc(OCc2nnc(SCc3cc(=O)n4cc(Br)ccc4n3)o2)c1	TRPC6 inhibitor -8 | TRPC4 sel inh 2 inactive | TRPC4 spec 0.1% | HEK293 MPD ctr 2-1 inactive | HEK293 MPD ctr-1 0.6% | TRPC6 inh conf inactive | TRPC6 act conf inactive
CCN(Cc1ccncc1)C(=S)Nc1ccccc1	none
CCOc1ccc(Nc2cc(C)nc3c(C)cccc23)cc1	TRPC6 inhibitor -5.49 | HEK293 MPD ctr-2 -86.0% | HEK293 MPD ctr 2-2 inactive | TRPC4 ctr mod -22.5% | TRPC4 ctr inh 2 52.5% | TRPC6 inh conf 43.0% | TRPC6 act conf inactive
CCCCn1c(N)c(N(CCOC)C(=O)c2cc(Cl)nc3ccccc23)c(=O)[nH]c1=O	none
COc1cccc(CNC(=O)Cn2c(=O)n(CCC(=O)N3CCCCC3)c(=O)c3sccc32)c1	none
COc1ccc(CNc2nc3ccccc3n2CCN2CCCCC2)c(OC)c1	TRPC6 inhibitor -10 | TRPC4 sel inh 2 42% | TRPC4 spec 9.3% | HEK293 MPD ctr 2-1 252% | HEK293 MPD ctr-1 7.9% | TRPC6 inh conf inactive | TRPC6 act conf inactive
CC1=C(C(=O)OC(C)C)C(c2cccc(F)c2)N2C(=O)C(C)SC2=N1 (centres undefined)	TRPC6 inhibitor -6 | HEK293 MPD ctr-2 inactive | HEK293 MPD ctr 2-2 inactive | TRPC4 ctr mod 13% | TRPC4 ctr inh 2 inactive | TRPC6 inh conf inactive | TRPC6 act conf inactive
Cc1ccc(C(O)(CCN2CCCCC2)c2ccccc2)cc1 (centres undefined)	TRPC6 inhibitor -7.1 | TRPC4 sel inh 2 inactive | TRPC4 spec 14% | HEK293 MPD ctr 2-1 inactive | HEK293 MPD ctr-1 13% | TRPC6 inh conf 62%
